Assay results taken from PMC8802302 (Journal of Medicinal Chemistry, 2021).

Columns and labels:
16-member kinase panel = assay: Eurofins custom enzymatic kinase panel, count of kinases inhibited; type: biochemical; conditions: 16-member Eurofins panel, 1 μM
Method in brief: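 Radiometric kinase assays were run with ATP at Km. Each test compound was tested at a single concentration of 1 μM, in duplicate, against each panel kinase, with results as percent of control. The count is the number of kinases at ≤ 10 PoC, i.e. inhibited ≥ 90%.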

[1] = tested on: 403 wild-type (WT) human kinases; assay: DiscoverX scanMAX kinome-wide selectivity screen; type: binding; conditions: 403 WT human kinases; for no. kinases with PoC < 10: DiscoverX scanMAX, 1 μM; for S10 (1 μM): Percentage of screened kinases with PoC values < 10 at 1 μM
PAMPA permeability = type: in vitro ADME; conditions: PBS pH 7.4, 5 h incubation
Method in brief: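 DMSO stocks of test compound were diluted in PBS pH 7.4 and added to the donor side of a precoated PAMPA plate, with PBS pH 7.4 as acceptor, for 5 h. Both compartments were quantified by chemiluminescent nitrogen detection against a calibration curve, with background nitrogen corrected. Effective permeability was calculated from donor and acceptor concentrations, using measured rather than assumed solubility.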

DRAK1 (DRAK1-NLuc) = molecular target: T1, DRAK1 (DRAK1-NLuc) (Homo sapiens, UniProt Q9UEE5); assay: NanoBRET cellular target engagement assay; type: cell-based; conditions: HEK293, 0.5 μM tracer K-9; n = 1 where no error, SEM n = 3
T1 sequence (Q9UEE5 1-414): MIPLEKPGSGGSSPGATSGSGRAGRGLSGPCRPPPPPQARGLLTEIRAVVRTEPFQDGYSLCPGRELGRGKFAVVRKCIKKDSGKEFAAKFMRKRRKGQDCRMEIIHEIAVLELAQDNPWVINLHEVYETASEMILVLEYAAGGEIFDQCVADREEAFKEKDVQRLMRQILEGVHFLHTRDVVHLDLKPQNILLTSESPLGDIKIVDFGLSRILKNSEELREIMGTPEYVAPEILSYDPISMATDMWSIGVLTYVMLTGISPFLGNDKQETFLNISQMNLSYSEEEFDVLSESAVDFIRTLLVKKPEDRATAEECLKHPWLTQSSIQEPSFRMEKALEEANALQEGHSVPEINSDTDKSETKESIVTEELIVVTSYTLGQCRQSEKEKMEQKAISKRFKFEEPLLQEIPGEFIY

TBK1 (NLuc-TBK1) = molecular target: T2, TBK1 (NLuc-TBK1) (Homo sapiens, UniProt Q9UHD2); assay: NanoBRET cellular target engagement assay; type: cell-based; conditions: HEK293, 0.5 μM tracer K-5; n = 1 where no error, SEM n = 3
T2 sequence (Q9UHD2 1-729): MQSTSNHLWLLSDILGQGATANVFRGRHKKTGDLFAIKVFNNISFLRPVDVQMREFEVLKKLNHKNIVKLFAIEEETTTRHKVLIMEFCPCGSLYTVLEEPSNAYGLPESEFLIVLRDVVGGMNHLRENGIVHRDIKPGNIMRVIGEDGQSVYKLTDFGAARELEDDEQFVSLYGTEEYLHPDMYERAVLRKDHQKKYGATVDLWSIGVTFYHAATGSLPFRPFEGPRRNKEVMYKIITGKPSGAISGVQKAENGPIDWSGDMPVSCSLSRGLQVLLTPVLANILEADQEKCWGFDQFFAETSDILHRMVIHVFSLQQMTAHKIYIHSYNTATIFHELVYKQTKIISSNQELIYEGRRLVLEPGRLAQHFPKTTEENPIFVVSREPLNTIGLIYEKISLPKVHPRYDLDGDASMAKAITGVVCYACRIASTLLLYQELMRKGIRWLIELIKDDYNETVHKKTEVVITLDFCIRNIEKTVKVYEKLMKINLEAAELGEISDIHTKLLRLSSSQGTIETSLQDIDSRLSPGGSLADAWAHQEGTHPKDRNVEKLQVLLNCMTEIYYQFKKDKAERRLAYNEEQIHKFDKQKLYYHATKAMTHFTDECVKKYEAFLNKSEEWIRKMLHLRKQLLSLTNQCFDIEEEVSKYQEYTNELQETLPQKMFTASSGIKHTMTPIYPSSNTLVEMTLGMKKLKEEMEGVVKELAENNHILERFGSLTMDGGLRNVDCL
Method in brief: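 HEK293 cells were grown in DMEM with 10% FBS at 37 °C under 5% CO2, passaged every 72 h with trypsin and kept below confluency. Cells expressed NanoLuc fusions (DRAK1-NLuc or NLuc-TBK1). Dose–response was run per the manufacturer's protocol, with 0.5 μM tracer K-9 for DRAK1 and 0.5 μM tracer K-5 for TBK1. SEM was reported where assays were repeated.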

MARK4 (NLuc-MARK4) = molecular target: T3, MARK4 (NLuc-MARK4) (Homo sapiens, UniProt Q96L34); assay: NanoBRET cellular target engagement assay; type: cell-based; conditions: HEK293, 0.5 μM tracer K-5; n = 1 where no error, SEM n = 2
T3 sequence (Q96L34 1-752): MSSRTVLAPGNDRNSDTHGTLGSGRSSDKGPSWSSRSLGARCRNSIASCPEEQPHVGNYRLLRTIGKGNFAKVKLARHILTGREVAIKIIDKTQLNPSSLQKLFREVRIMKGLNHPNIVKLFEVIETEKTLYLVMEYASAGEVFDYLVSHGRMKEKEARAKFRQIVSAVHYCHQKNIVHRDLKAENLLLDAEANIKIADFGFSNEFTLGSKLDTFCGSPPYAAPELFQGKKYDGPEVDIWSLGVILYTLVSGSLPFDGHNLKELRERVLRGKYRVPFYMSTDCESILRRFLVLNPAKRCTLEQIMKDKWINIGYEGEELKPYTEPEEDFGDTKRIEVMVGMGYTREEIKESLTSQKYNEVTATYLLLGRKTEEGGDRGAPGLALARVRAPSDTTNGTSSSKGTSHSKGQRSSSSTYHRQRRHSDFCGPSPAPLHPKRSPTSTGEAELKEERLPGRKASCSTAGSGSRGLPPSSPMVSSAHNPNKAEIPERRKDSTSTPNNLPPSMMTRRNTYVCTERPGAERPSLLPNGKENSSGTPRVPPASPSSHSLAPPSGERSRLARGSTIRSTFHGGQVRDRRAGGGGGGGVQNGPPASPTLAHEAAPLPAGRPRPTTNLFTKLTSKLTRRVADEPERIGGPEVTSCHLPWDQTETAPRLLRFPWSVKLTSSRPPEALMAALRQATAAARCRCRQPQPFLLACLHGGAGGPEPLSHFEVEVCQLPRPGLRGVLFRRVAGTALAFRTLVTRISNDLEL

MARK3 (NLuc-MARK3) = MARK3 (NLuc-MARK3) (Homo sapiens, UniProt P27448); assay: NanoBRET cellular target engagement assay; type: cell-based; conditions: HEK293, 0.5 μM tracer K-9; n = 1 where no error, SEM n = 2
Chain of MARK3 (NLuc-MARK3) (P27448 whole entry): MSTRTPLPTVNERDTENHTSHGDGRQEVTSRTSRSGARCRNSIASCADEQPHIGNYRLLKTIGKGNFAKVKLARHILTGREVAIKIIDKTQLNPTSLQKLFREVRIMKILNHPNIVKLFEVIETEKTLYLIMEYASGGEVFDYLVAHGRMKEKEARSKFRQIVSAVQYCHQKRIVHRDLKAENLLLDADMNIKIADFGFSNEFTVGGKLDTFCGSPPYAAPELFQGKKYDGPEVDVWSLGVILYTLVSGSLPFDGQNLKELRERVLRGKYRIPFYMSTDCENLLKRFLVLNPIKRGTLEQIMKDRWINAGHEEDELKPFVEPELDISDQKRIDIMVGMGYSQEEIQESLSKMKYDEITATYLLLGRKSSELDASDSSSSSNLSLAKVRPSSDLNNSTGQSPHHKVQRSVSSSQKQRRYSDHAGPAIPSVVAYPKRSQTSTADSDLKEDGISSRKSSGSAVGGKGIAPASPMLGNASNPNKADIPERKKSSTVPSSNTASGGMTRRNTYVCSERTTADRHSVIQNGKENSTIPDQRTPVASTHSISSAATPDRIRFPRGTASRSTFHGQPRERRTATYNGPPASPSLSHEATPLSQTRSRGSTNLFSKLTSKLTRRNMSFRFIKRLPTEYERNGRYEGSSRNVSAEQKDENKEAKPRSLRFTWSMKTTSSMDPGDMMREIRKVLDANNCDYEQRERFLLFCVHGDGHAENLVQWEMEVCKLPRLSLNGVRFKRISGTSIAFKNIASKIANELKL

Row | no. kinases ≤ 10 PoC in enzyme panel (16-member kinase panel) | Pe (permeability coefficient, PAMPA) (PAMPA permeability) | DRAK1 NanoBRET IC50 (DRAK1 (DRAK1-NLuc)) | TBK1 NanoBRET IC50 (TBK1 (NLuc-TBK1)) | MARK4 NanoBRET IC50 (MARK4 (NLuc-MARK4)) | MARK3 NanoBRET IC50 (MARK3 (NLuc-MARK3)) | SMILES | no. kinases with PoC < 10 [1] | S10 (1 μM) [1]
1 | 4 | below the limit of quantitation | – | – | – | – | NS(=O)(=O)c1ccc(CNc2nc(Nc3cccc(CN4CCOCC4)c3)ncc2Br)cc1 [Compound 6, 4-(((5-Bromo-2-((3-(morpholinomethyl)phenyl)amino)pyrimidin-4-yl)amino)methyl)benzenesulfonamide] | 19 | –
2 | 0 | – | – | – | – | – | Cc1nn(CC(F)(F)F)cc1Nc1ncc(Br)c(NCCc2cnc[nH]2)n1 [Compound 10, N^4-(2-(1H-Imidazol-5-yl)ethyl)-5-bromo-N^2-(3-methyl-1-(2,2,2-trifluoroethyl)-1H-pyrazol-4-yl)pyrimidine-2,4-diamine] | 28 | 0.069
3 | 7 | – | submicromolar | submicromolar | – | – | Cc1nn(CC(F)(F)F)cc1Nc1ncc(Br)c(NCCCNC(=O)C2CCC2)n1 [Compound 7, N-(3-((5-Bromo-2-((3-methyl-1-(2,2,2-trifluoroethyl)-1H-pyrazol-4-yl)amino)pyrimidin-4-yl)amino)propyl)cyclobutanecarboxamide] | 62 | 0.154
4 | 1 | below the limit of quantitation | – | submicromolar | – | – | Cc1nn(CC(F)(F)F)cc1Nc1ncc(Br)c(NCc2ccc(S(N)(=O)=O)cc2)n1 [GSK8612, 4-(((5-Bromo-2-((3-methyl-1-(2,2,2-trifluoroethyl)-1H-pyrazol-4-yl)amino)pyrimidin-4-yl)-amino)methyl)benzenesulfonamide, reference compound] | 8 | –
5 | 1 | low permeability | – | – | – | – | NS(=O)(=O)c1ccc(CNc2nc(Nc3cccc(CN4CCOCC4)c3)ncc2C2CC2)cc1 [Compound 11, 4-(((5-Cyclopropyl-2-((3-(morpholinomethyl)phenyl)amino)pyrimidin-4-yl)amino)methyl)-benzenesulfonamide] | 3 | 0.007
6 | 0 | below the limit of quantitation | – | – | – | – | Cc1nn(CC(F)(F)F)cc1Nc1nccc(NCc2ccc(S(N)(=O)=O)cc2)n1 [Compound 12, 4-(((2-((3-Methyl-1-(2,2,2-trifluoroethyl)-1H-pyrazol-4-yl)amino)pyrimidin-4-yl)amino)methyl)benzenesulfonamide] | 1 | –
7 | 1 | – | – | – | – | – | NS(=O)(=O)c1ccc(CNc2nc(Nc3cccc(NC(=O)N4CCCC4)c3)ncc2C2CC2)cc1 [Compound 21, N-(3-((5-Cyclopropyl-4-((4-sulfamoylbenzyl)amino)pyrimidin-2-yl)amino)phenyl)pyrrolidine-1-carboxamide] | 1 | –
8 | 0 | – | – | – | – | – | Cc1nn(CC(F)(F)F)cc1Nc1nccc(NCCCNC(=O)C2CCC2)n1 [Compound 8, N-(3-((2-((3-Methyl-1-(2,2,2-trifluoroethyl)-1H-pyrazol-4-yl)amino)pyrimidin-4-yl)amino)-propyl)cyclobutanecarboxamide] | 1 | –

Further lines, the molecule ahead of its results:

Row | SMILES | no. kinases ≤ 10 PoC in enzyme panel (16-member kinase panel) | Pe (permeability coefficient, PAMPA) (PAMPA permeability) | DRAK1 NanoBRET IC50 (DRAK1 (DRAK1-NLuc)) | TBK1 NanoBRET IC50 (TBK1 (NLuc-TBK1)) | MARK4 NanoBRET IC50 (MARK4 (NLuc-MARK4)) | MARK3 NanoBRET IC50 (MARK3 (NLuc-MARK3)) | no. kinases with PoC < 10 [1] | S10 (1 μM) [1]
9 | c1cc(CN2CCOCC2)cc(Nc2nccc(NCCc3cnc[nH]3)n2)c1 [Compound 20, N^4-(2-(1H-Imidazol-5-yl)ethyl)-N^2-(3-(morpholinomethyl)phenyl)pyrimidine-2,4-diamine] | 1 | – | – | – | – | – | 9 | 0.022
10 | O=C(Nc1cccc(Nc2ncc(Br)c(NCCc3cnc[nH]3)n2)c1)N1CCCC1 [BX-912, reference compound] | 14 | low permeability | – | – | – | – | – | –
11 | CN1CCc2cc(Nc3ncc(C4CC4)c(NCCCNC(=O)C4CCC4)n3)ccc2C1 [MRT68921, reference compound] | 13 | – | – | – | – | – | – | –
12 | Brc1cnc(Nc2cccc(CN3CCOCC3)c2)nc1NCCc1c[nH]cn1 [Compound 9, N^4-(2-(1H-Imidazol-4-yl)ethyl)-5-bromo-N^2-(3-(morpholinomethyl)phenyl)pyrimidine-2,4-diamine] | 13 | low permeability | submicromolar | – | submicromolar | submicromolar | 94 | 0.233
13 | O=C(NCCCNc1nc(Nc2cccc(NC(=O)N3CCCC3)c2)ncc1C1CC1)C1CCC1 [Compound 22, N-(3-((4-((3-(Cyclobutanecarboxamido)propyl)amino)-5-cyclopropylpyrimidin-2-yl)amino)-phenyl)pyrrolidine-1-carboxamide] | 9 | low permeability | submicromolar | – | submicromolar | – | 30 | 0.074
14 | c1cc(CN2CCOCC2)cc(Nc2ncc(C3CC3)c(NCCc3c[nH]cn3)n2)c1 [Compound 14, N^4-(2-(1H-Imidazol-4-yl)ethyl)-5-cyclopropyl-N^2-(3-(morpholinomethyl)phenyl)pyrimidine-2,4-diamine] | 6 | low permeability | – | – | submicromolar | – | 27 | 0.067
15 | O=C(NCCCNc1nc(Nc2cccc(CN3CCOCC3)c2)ncc1C1CC1)C1CCC1 [MRT67307, reference compound] | 12 | – | submicromolar | – | – | – | – | –
